Calls of active or inactive are those of the source. The rule behind the calls is not given here.
How the values were obtained:
Mus musculus [1] = experiment: Anticonvulsant activity in ip dosed Albino mouse assessed as protection against maximal electric shock-induced seizure after 4 hrs; type: functional
Procedure, shortened: (§1)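 Mice given test compound i.p. in polyethylene glycol at 30, 100 and 300 mg/kg; corneal electrodes delivered 50 mA, 60 Hz for 0.25 s at 0.5 h and 4.0 h after dosing. Protection scored as abolition of hind limb tonic extension.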

Mus musculus [2] = experiment: Anticonvulsant activity in Albino mouse assessed as protection against maximal electric shock-induced seizure at 300 mg/kg, ip after 0.5 hrs; type: functional, organism-based; design: dose 300 mg/kg; procedure, shortened: as §1
Mus musculus [3] = experiment: Anticonvulsant activity in Albino mouse assessed as protection against scPTZ-induced seizure at 300 mg/kg, ip after 0.5 hrs; type: functional, organism-based; design: dose 300 mg/kg
Procedure, shortened: (§2)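 Test compound given i.p. in polyethylene glycol at 30, 100 and 300 mg/kg. Pentylenetetrazole 75 mg/kg, as a 0.5% solution, injected subcutaneously in the posterior midline. Animals examined 0.5 h and 4 h after dosing. Value is the minimum dose active in half or more of the mice; dash means no activity at maximum dose.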

Mus musculus [4] = experiment: Anticonvulsant activity in Albino mouse assessed as protection against scPTZ-induced seizure at 300 mg/kg, ip after 4 hrs; type: functional, organism-based; design: dose 300 mg/kg; procedure, shortened: as §2
Mus musculus [5] = experiment: Anticonvulsant activity in ip dosed Albino mouse assessed as protection against maximal electric shock-induced seizure after 0.5 hrs; type: functional; procedure, shortened: as §1
Mus musculus [6] = experiment: Anticonvulsant activity in ip dosed Albino mouse assessed as protection against scPTZ-induced seizure after 0.5 hrs; type: functional; procedure, shortened: as §2
Mus musculus [7] = experiment: Anticonvulsant activity in ip dosed Albino mouse assessed as protection against scPTZ-induced seizure after 4 hrs; type: functional; procedure, shortened: as §2
Mus musculus [8] = species on record: Mus musculus; experiment: Hepatotoxicity in Albino mouse assessed as albumin level measured per 100 mL (RVb =1.45 +/- 0.06 g); type: toxicity, organism-based; conditions: in vivo
Mus musculus [9] = species on record: Mus musculus; experiment: Hepatotoxicity in Albino mouse assessed as globulin level measured per 100 mL (RVb = 0.24 +/- 0.03 g); type: toxicity, organism-based; conditions: in vivo
Mus musculus [10] = species on record: Mus musculus; experiment: Hepatotoxicity in Albino mouse assessed as total protein level measured per 100 mL (RVb = 1.69 +/- 0.05 g); type: toxicity, organism-based; conditions: in vivo
Mus musculus [11] = experiment: Neurotoxicity in Albino mouse assessed as minimal motor impairment at 300 mg/kg, ip after 0.5 hrs by rotarod test; type: toxicity, organism-based; design: dose 300 mg/kg, route intraperitoneal; conditions: in vivo
Procedure, shortened: (§3)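 Mice pretrained on an accelerating rotorod, 3.2 cm diameter, rotating at 10 rpm. Test compound given i.p. in polyethylene glycol at 30, 100 and 300 mg/kg; examined at 0.5 h and 4 h. Neurotoxicity = inability to hold equilibrium on the rod for at least 1 min in each trial. Minimum dose affecting half or more of mice reported.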

Mus musculus [12] = experiment: Neurotoxicity in Albino mouse assessed as minimal motor impairment at 300 mg/kg, ip after 4 hrs by rotarod test; type: toxicity, organism-based; design: dose 300 mg/kg, route intraperitoneal; conditions: in vivo; procedure, shortened: as §3
Mus musculus [13] = species on record: Mus musculus; experiment: Hepatotoxicity in Albino mouse assessed as change in alkaline phosphatase level; type: toxicity, organism-based; conditions: in vivo
Procedure, shortened: (§4)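 Serum alkaline phosphatase, SGOT and SGPT levels measured in treated mice versus control; transaminases estimated by the Reitman–Frankel method. Results given as mean ± SEM.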

Mus musculus [14] = species on record: Mus musculus; experiment: Hepatotoxicity in Albino mouse assessed as change in SGOT level; type: toxicity, organism-based; conditions: in vivo; procedure, shortened: as §4
Mus musculus [15] = species on record: Mus musculus; experiment: Hepatotoxicity in Albino mouse assessed as change in SGPT level; type: toxicity, organism-based; conditions: in vivo; procedure, shortened: as §4
[16] = Neurotoxicity in ip dosed Albino mouse assessed as minimal motor impairment after 0.5 hrs by rotarod test; type: toxicity, organism-based; conditions: in vivo; procedure, shortened: as §3
Mus musculus [17] = experiment: Anticonvulsant activity in Albino mouse assessed as protection against maximal electric shock-induced seizure at 300 mg/kg, ip after 4 hrs; type: functional, organism-based; design: dose 300 mg/kg; procedure, shortened: as §1
[18] = Neurotoxicity in ip dosed Albino mouse assessed as minimal motor impairment after 4 hrs by rotarod test; type: toxicity, organism-based; conditions: in vivo; procedure, shortened: as §3

SMILES | ED50 (Mus musculus [1]) [mg/kg] | Activity (Mus musculus [2]) | Activity (Mus musculus [3]) | Activity (Mus musculus [4]) | ED50 (Mus musculus [5]) [mg/kg] | ED50 (Mus musculus [6]) [mg/kg] | ED50 (Mus musculus [7]) [mg/kg] | TD50 at 0.5 h [16] [mg/kg] | TD50 at 4 h [18] [mg/kg] | further results
COc1ccc(-c2cc(-c3ccc(F)cc3)nc(NC(=O)N/N=C\c3ccccc3Cl)n2)c(OC)c1 | 300 | inactive | inactive | inactive |  |  |  |  |  | 
C/C(=N/NC(=O)Nc1nc(-c2ccc(C)cc2)cc(-c2ccc(Cl)cc2)n1)c1ccc(Cl)cc1 | 300 |  |  |  | 30 | 300 | 300 |  |  | Activity (Mus musculus [8]): 1.52 g; Activity (Mus musculus [9]): 0.19 g; Activity (Mus musculus [10]): 1.71 g; Activity (Mus musculus [11]): Non-toxic; Activity (Mus musculus [12]): Non-toxic; Activity (Mus musculus [13]): Non-toxic; Activity (Mus musculus [14]): Non-toxic; Activity (Mus musculus [15]): Non-toxic
COc1ccc(/C(C)=N\NC(=O)Nc2nc(-c3ccc(Cl)cc3)cc(-c3ccc([N+](=O)[O-])cc3)n2)cc1 | 300 | inactive | inactive | inactive |  |  |  |  |  | 
COc1ccc(-c2cc(-c3ccc(Cl)cc3)nc(NC(=O)N/N=C\c3ccccc3[N+](=O)[O-])n2)c(OC)c1 | 300 | inactive | inactive | inactive |  |  |  |  |  | 
COc1ccc(-c2cc(-c3ccc(F)cc3)nc(NC(=O)N/N=C\c3cccc(Cl)c3)n2)cc1OC | 300 |  | inactive | inactive | 300 |  |  |  |  | 
COc1ccc(/C(C)=N\NC(=O)Nc2nc(-c3ccc(F)cc3)cc(-c3ccc([N+](=O)[O-])cc3)n2)cc1 |  |  |  |  | 100 | 100 | 300 | 300 |  | Activity (Mus musculus [17]): inactive; Activity (Mus musculus [12]): Non-toxic
COc1ccc(-c2cc(-c3ccc(F)cc3)nc(NC(=O)N/N=C\c3ccc([N+](=O)[O-])cc3)n2)cc1OC | 300 |  |  | inactive | 100 | 300 |  |  | 300 | Activity (Mus musculus [11]): Non-toxic
COc1ccc(-c2cc(-c3ccc(Cl)cc3)nc(NC(=O)N/N=C\c3ccc([N+](=O)[O-])cc3)n2)cc1OC | 100 |  |  |  | 30 | 100 | 100 |  |  | Activity (Mus musculus [8]): 1.74 g; Activity (Mus musculus [9]): 0.26 g; Activity (Mus musculus [10]): 2 g; Activity (Mus musculus [11]): Non-toxic; Activity (Mus musculus [12]): Non-toxic; Activity (Mus musculus [13]): Non-toxic; Activity (Mus musculus [14]): Non-toxic; Activity (Mus musculus [15]): Non-toxic
C/C(=N/NC(=O)Nc1nc(-c2ccc(Cl)cc2)cc(-c2ccc([N+](=O)[O-])cc2)n1)c1ccc(C)cc1 | 300 |  | inactive |  | 300 |  | 300 |  |  | 
COc1ccc(-c2cc(-c3ccc(Cl)cc3)nc(NC(=O)N/N=C\c3cccc(Cl)c3)n2)cc1OC | 300 |  | inactive |  | 100 |  | 300 | 300 | 300 | 
COc1ccc(-c2cc(-c3ccc(F)cc3)nc(NC(=O)N/N=C\c3ccccc3[N+](=O)[O-])n2)c(OC)c1 |  |  | inactive |  | 300 |  | 300 |  |  | Activity (Mus musculus [17]): inactive
C/C(=N/NC(=O)Nc1nc(-c2ccc(C)cc2)cc(-c2ccc(F)cc2)n1)c1ccc([N+](=O)[O-])cc1 | 300 |  | inactive |  | 100 |  | 300 | 100 | 100 | 
COc1ccc(-c2cc(-c3ccc(Cl)cc3)nc(NC(=O)N/N=C\c3ccccc3Cl)n2)c(OC)c1 | 300 | inactive | inactive | inactive |  |  |  |  |  | 
CCC1(c2ccccc2)C(=O)NC(=O)NC1=O [PHENOBARBITAL] | 30 |  | inactive | inactive | 100 |  |  | 100 | 300 | 
COc1ccc(-c2cc(-c3ccc(Cl)cc3)nc(NC(=O)N/N=C(/C)c3ccccc3Cl)n2)cc1 |  | inactive | inactive |  |  |  | 300 |  |  | Activity (Mus musculus [17]): inactive
O=C1NC(=O)C(c2ccccc2)(c2ccccc2)N1 [PHENYTOIN] | 30 |  | inactive | inactive | 30 |  |  | 100 | 100 | 
COc1ccc(-c2cc(-c3ccc(Cl)cc3)nc(NC(=O)N/N=C(/C)c3ccc(C)cc3)n2)cc1 |  |  | inactive | inactive | 300 |  |  |  |  | Activity (Mus musculus [17]): inactive
C/C(=N/NC(=O)Nc1nc(-c2ccc(F)cc2)cc(-c2ccc([N+](=O)[O-])cc2)n1)c1ccc(C)cc1 | 300 |  |  |  | 100 | 300 | 300 |  | 300 | Activity (Mus musculus [11]): Non-toxic
COc1ccc(-c2cc(-c3ccc(F)cc3)nc(NC(=O)N/N=C(/C)c3ccc(C)cc3)n2)cc1 | 100 | inactive |  |  |  | 300 |  | 100 |  | Activity (Mus musculus [12]): Non-toxic
C/C(=N/NC(=O)Nc1nc(-c2ccc(C)cc2)cc(-c2ccc(Cl)cc2)n1)c1ccc([N+](=O)[O-])cc1 | 300 |  |  |  | 100 | 300 | 300 | 100 | 100 | 
C/C(=N/NC(=O)Nc1nc(-c2ccc(C)cc2)cc(-c2ccc(F)cc2)n1)c1ccc(Cl)cc1 | 100 |  |  |  | 30 | 100 | 300 |  | 300 | Activity (Mus musculus [8]): 1.62 g; Activity (Mus musculus [9]): 0.31 g; Activity (Mus musculus [10]): 1.93 g; Activity (Mus musculus [11]): Non-toxic; Activity (Mus musculus [13]): Non-toxic; Activity (Mus musculus [14]): Non-toxic; Activity (Mus musculus [15]): Non-toxic
CCC1(C)CC(=O)NC1=O (stereo unspecified) [ETHOSUXIMIDE] |  | inactive |  |  |  | 100 | 300 |  |  | Activity (Mus musculus [17]): inactive; Activity (Mus musculus [11]): Non-toxic; Activity (Mus musculus [12]): Non-toxic

Source: ChEMBL document CHEMBL1165886, “Synthesis, anticonvulsant and toxicity screening of newer pyrimidine semicarbazone derivatives” (Eur J Med Chem, 2010)
